Results published in ChEMBL document CHEMBL2040825, “Synthesis and cytotoxicity of 3,4-disubstituted-5-(3,4,5-trimethoxyphenyl)-4H-1,2,4-triazoles and novel 5,6-dihydro-[1,2,4]triazolo[3,4-b][1,3,4]thiadiazole derivatives bearing 3,4,5-trimethoxyphenyl moiety” (Bioorg Med Chem Lett, 2012).
pIC50: −log10 of the molar value.

Key:
Format in all cases: functional, cell-based
MKN-45 = experiment: Cytotoxicity against human MKN45 cells after 48 hrs by MTT assay; settings: MKN-45, 48 h
Summary of the method: (§1)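 Cells grown in DMEM with 10% FBS and passaged by trypsinization at 70-80% confluence. Seeding density was 8 × 10^4 cells/well for MKN45, HT-29 and MCF-7 and 5 × 10^4 cells/well for HepG2, then 24 h attachment at 37 °C. Compounds from 10 mM DMSO stock were diluted in medium and applied for 48 h at 37 °C, with 0.1% DMSO as negative control.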

HepG2 = experiment: Cytotoxicity against human HepG2 cells after 48 hrs by MTT assay; settings: HepG2, 48 h; summary of the method: as §1
MCF7 = experiment: Cytotoxicity against human MCF7 cells after 48 hrs by MTT assay; settings: MCF7, 48 h; summary of the method: as §1
HT-29 = experiment: Cytotoxicity against human HT-29 cells after 48 hrs by MTT assay; settings: HT-29, 48 h; summary of the method: as §1

SMILES | pIC50 (MKN-45) | pIC50 (HepG2) | pIC50 (MCF7) | pIC50 (HT-29)
CCOC(=O)CSc1nnc(-c2cc(OC)c(OC)c(OC)c2)n1/N=C/c1ccc(OC)cc1OC | < 3.70 | < 3.70 | < 3.70 | < 3.70
COc1cccc2c1C(=O)c1c(O)c3c(c(O)c1C2=O)C[C@@](O)(C(=O)CO)C[C@@H]3O[C@H]1C[C@H](N)[C@H](O)[C@H](C)O1 [DOXORUBICIN] | 6.77 | 5.25 |  | 
COc1cc(-c2nnc3n2NC(CC(=O)c2ccc(C)cc2)(c2ccccc2)S3)cc(OC)c1OC (stereo not given) | 5.13 | 6.24 | < 3.70 | 3.82
COc1cc(-c2nnc(SCc3ccccc3)n2/N=C/c2ccccc2)cc(OC)c1OC | < 3.70 | < 3.70 | < 3.70 | < 3.70
COc1ccc(/C=N/n2c(SCc3ccccc3)nnc2-c2cc(OC)c(OC)c(OC)c2)c(OC)c1 | 4.31 | 4.22 | 3.82 | < 3.70
COc1ccc(/C=N/n2c(SCc3ccc(F)cc3)nnc2-c2cc(OC)c(OC)c(OC)c2)c(OC)c1 | < 3.70 | < 3.70 | < 3.70 | 3.90
COc1cc(-c2nnc(SCc3ccccc3Cl)n2/N=C/c2ccccc2)cc(OC)c1OC | < 3.70 | 4.50 | < 3.70 | < 3.70
CCOC(=O)CC1(c2ccccc2)Nn2c(nnc2-c2cc(OC)c(OC)c(OC)c2)S1 (stereo not given) | < 3.70 | < 3.70 | < 3.70 | < 3.70
COc1ccc(C2(CC(=O)c3ccc(C)cc3)Nn3c(nnc3-c3cc(OC)c(OC)c(OC)c3)S2)c(OC)c1 (stereo not given) | 4.86 | 5.50 | 4.96 | 4.18
COc1cc(-c2nnc(SC)n2/N=C/c2ccccc2)cc(OC)c1OC | 4.55 | < 3.70 | < 3.70 | < 3.70
COc1ccc(/C=N/n2c(SC)nnc2-c2cc(OC)c(OC)c(OC)c2)c(OC)c1 | < 3.70 | < 3.70 | < 3.70 | 3.84
COc1cc(-c2nnc(SCc3ccc(F)cc3)n2/N=C/c2ccccc2)cc(OC)c1OC | < 3.70 | < 3.70 | < 3.70 | < 3.70
COc1ccc(/C=N/n2c(SCc3ccccc3Cl)nnc2-c2cc(OC)c(OC)c(OC)c2)c(OC)c1 | < 3.70 | < 3.70 | 4.20 | < 3.70
